According to paper PMC7216793 (Molecular pharmaceutics, 2020):

Legend:
[1] = kinetics of ring opening and closing by 1H-NMR; type: physicochemical; conditions: 0.1 N DCl in 50:50 D2O:d6-DMSO
[2] = spectrophotometric pH transition; type: physicochemical; conditions: absorbance difference at 252 and 292 nm vs pH
In short: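 Closed or open form at 50 μM (1% DMSO), in buffers adjusted to 0.1 M ionic strength with KCl: 50 mM phosphoric acid pH 1–2, 50 mM acetate pH 3–5, 50 mM phosphate pH 6–8, 12.5 mM borate pH 9. After 24 h at rt, spectra were read 230–400 nm, DMSO blank subtracted (two experiments, duplicate). Summed absorbance differences at 252/292 nm vs pH were fitted by nonlinear regression.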

[3] = oral dosages of 1000 mg/kg; cited from earlier work
[4] = mass spectrometry analysis of pH dependent ratio of closed and open MIDD0301; type: physicochemical
In short: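 Closed form at 50 μM in water was brought to pH 1 with 0.1 M HCl. It was then stepped up to pH 9 with 10% ammonium hydroxide, taking an aliquot at each pH. Aliquots stood 24 h at rt, then final pH was measured. Each was infused directly into the MS without LC or added solvent. Closed:open ratio came from peak heights at 414 and 432 m/z.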

[5] = kinetics of ring opening and closing by UV absorbance at 246 nm; type: physicochemical; conditions: UV 246 nm, aqueous 0.1 N HCl
In short: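 Four replicate wells, each with 5 μL of 1 mM closed form plus 75 μL aqueous acid (0.1 N HCl; final 62.5 μM). A246 read every 30 s for 260 min, with a DMSO-containing buffer blank subtracted. Averaged absorbance-time curves (n = 4) were fitted by first-order kinetics to give k and half-life.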

[6] = acid titration of basic MIDD0301 solution with 1 N HCl; type: physicochemical; conditions: 50 μM in 0.1 N NaOH, water with 30 % DMSO; nonlinear regression
[7] = pharmacokinetic study in mice: blood, lung and brain concentrations by LC-MS/MS; type: in vivo, Swiss Webster mice
In short: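 Six-week-old female Swiss Webster mice (SPF) received closed or open form by intragastric gavage at 25 mg/kg in various vehicles (n = 4). At 60 min, heparinised blood was drawn by cardiac puncture and non-perfused brain and lungs were harvested. Samples were extracted in methanol with internal standard. Both forms were quantified by LC-MS/MS (C18; methanol/water, 0.1% formic acid; positive mode).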

[8] = system: asthmatic mice (ovalbumin sensitized and challenged model); conditions: cited from earlier work
[9] = shake flask solubility at different pH, UV at 270 nm; type: physicochemical; conditions: 24 h shake flask
In short: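 2 mg closed form in 200 μL buffered water was shaken 24 h in a closed vial. It was centrifuged 5 min at 16000 × g and supernatant pH was measured. Three 10 μL aliquots were diluted into 50:50 methanol/25 mM phosphate pH 10 and read at 270 nm. Concentration came from a calibration curve in the same diluent. Three independent measurements per pH.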

[10] = logD oct/wat at different pH; type: physicochemical; conditions: 1-octanol/buffered water, 24 h
In short: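 Shake-flask partition of the closed form. 200 μL of 2.5 mM in 1-octanol was added to 300 μL water-saturated octanol and 500 μL octanol-saturated buffer (pH 1–9). Vials were shaken overnight and left 1 h to separate. Aliquots of each layer were diluted in octanol or buffer and read at 270 nm (isosbestic). Concentrations came from per-phase calibration curves. Run in triplicate.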

[11] = system: airway resistance induced with methacholine; conditions: airway resistance induced with 25 mg/ml methacholine; cited from earlier work
[12] = earlier work, no reference given; cited from earlier work
[13] = 28 day dosing of 100 mg/kg; cited from earlier work
ASM = conditions: cited from earlier work
[14] = mice, 25 mg/kg oral, 60 min, Entry 1: 2.5 % PEG400, 98 % HPMC (2 % in water), pH 6.1
[15] = mice, 25 mg/kg oral, 60 min, Entry 2: 40 % propylene glycol, 60 % HPMC (2 % in water), pH 5.9
[16] = mice, 25 mg/kg oral, 60 min, Entry 4: 2.5 % PEG400, 98 % HPMC (2 % in PBS, pH 7.4)
[17] = mice, 25 mg/kg oral, 60 min, Entry 4: 2.5 % PEG400, 98 % HPMC (2 % in PBS, pH 7.4), listed as Closed MIDD0301, 25 mg/kg
[18] = mice, 25 mg/kg oral, 60 min, Entry 4: 2.5 % PEG400, 98 % HPMC (2 % in PBS, pH 7.4), listed as closed MIDD0301, 25 mg/kg
[19] = mice, 25 mg/kg oral, 60 min, Entry 5: pretreatment with omeprazole (30 mg/kg), 2.5 % PEG400, 98 % HPMC (2 % in PBS)

C[C@H]1N=C(c2ccccc2F)c2cc(Br)ccc2-n2cnc(C(=O)O)c21 [MIDD0301]
kacid, conversion of closed to open MIDD0301 ([1]; 2.4 mM, pseudo first order): 0.050 min⁻¹ | half-life of ring opening [1]: 13.7 min | pH of the spectrophotometric transition [2]: 4.34 | CNS effects in sensorimotor studies [3]: no CNS effects | closed MIDD0301 remaining by MS ([4]; 0.1 N HCl, after 24 h): 10% | open MIDD0301 share by MS ([4]; pH 6, after 24 h): 17% | open MIDD0301 share by MS ([4]; pH 7 and higher, 24 h): 2% | calculated equilibrium pH (equal peak heights of closed and open form) ([4]; water, 24 h, MS 414 vs 432 m/z): 4.3 | pH range in which the equilibrium between open and closed form was observed ([4]; water, MS): 4–5 | kacid, conversion of closed to open MIDD0301 ([5]; 62.5 μM): 0.142 min⁻¹ | half-life in 0.1 N HCl [5]: 4.8 min | pH of inflection, acid titration [6]: 4.69 | percentage of open MIDD0301 in comparison to closed MIDD0301 ([7]; all biological samples, all formulations): ≤ 4% | Concentration of closed MIDD0301, Brain [7, 14]: 87 ± 27 nM | Concentration of open MIDD0301, Blood [7, 14]: 9 ± 3 nM | Concentration of open MIDD0301, Brain [7, 14]: 3 ± 1 nM | Concentration of open MIDD0301, Lung [7, 14]: 5 ± 2 nM | open MIDD0301, % of closed MIDD0301, Blood [7, 14]: 3% | open MIDD0301, % of closed MIDD0301, Brain [7, 14]: 2% | open MIDD0301, % of closed MIDD0301, Lung [7, 14]: 2% | concentration of open MIDD0301 as % of closed MIDD0301, all samples ([7]; mice, 25 mg/kg oral, 60 min, Entry 1, blood, lung, brain): 2–3% | Concentration of closed MIDD0301, Brain [7, 15]: 104 ± 42 nM | Concentration of open MIDD0301, Blood [7, 15]: 6 ± 2 nM | Concentration of open MIDD0301, Brain [7, 15]: 3 ± 1 nM | Concentration of open MIDD0301, Lung [7, 15]: 9 ± 2 nM | open MIDD0301, % of closed MIDD0301, Blood [7, 15]: 3% | open MIDD0301, % of closed MIDD0301, Brain [7, 15]: 3% | open MIDD0301, % of closed MIDD0301, Lung [7, 15]: 2% | Concentration of closed MIDD0301, Brain [7, 16]: 130 ± 24 nM | Concentration of open MIDD0301, Blood [7, 16]: 18 ± 14 nM | Concentration of open MIDD0301, Brain [7, 16]: 4 ± 3 nM | Concentration of open MIDD0301, Lung [7, 16]: 28 ± 19 nM | open MIDD0301, % of closed MIDD0301, Blood [7, 16]: 4% | open MIDD0301, % of closed MIDD0301, Brain [7, 16]: 3% | open MIDD0301, % of closed MIDD0301, Lung [7, 16]: 2% | Concentration of closed MIDD0301, Blood [7, 17]: 413 ± 116 nM | Concentration of closed MIDD0301, Lung [7, 17]: 1745 ± 1121 nM | Concentration of closed MIDD0301, Blood [7, 18]: 413 nM | Concentration of closed MIDD0301, Lung [7, 18]: 2046 nM | Concentration of closed MIDD0301, Blood [7, 19]: 516 ± 180 nM | Concentration of closed MIDD0301, Brain [7, 19]: 159 ± 33 nM | Concentration of closed MIDD0301, Lung [7, 19]: 2046 ± 1155 nM | Concentration of open MIDD0301, Blood [7, 19]: 20 ± 8 nM | Concentration of open MIDD0301, Brain [7, 19]: 4 ± 2 nM | Concentration of open MIDD0301, Lung [7, 19]: 32 ± 21 nM | open MIDD0301, % of closed MIDD0301, Blood [7, 19]: 4% | open MIDD0301, % of closed MIDD0301, Brain [7, 19]: 3% | open MIDD0301, % of closed MIDD0301, Lung [7, 19]: 2% | MIDD0301 in non-perfused brain as % of lung concentration ([7]; mice, oral, under these specific conditions (Conclusions)): less than 10% | IL-17A, IL-4 and TNFα in the lungs ([8]; asthmatic mice): reduction | airway hyperresponsiveness to methacholine challenge ([8]; oral 100 mg/kg): reduced airway hyperresponsiveness | eosinophil, CD4+ T cell and macrophage numbers in the lungs ([8]; oral 100 mg/kg): reduced | aqueous solubility ([9]; neutral pH): > 3 g/L | aqueous solubility ([9]; pH 3.9): < 0.1 g/L | pH range of highest concentration in 1-octanol [10]: 2–5 | nebulized dose sufficient to overcome airway resistance [11]: 0.8 mg/kg | oral dosage required to achieve pharmacological effects [12]: 50 mg/kg | humoral immune response to T-dependent antigen dinitrophenyl-keyhole limpet haemocyanin [13]: no change | signs of toxicity [13]: no signs of toxicity

CC(C)c1cccc(C(C)C)c1O [propofol]
effect on airway smooth muscle (ASM): relaxed ASM
